# Compounds with a hit are over-represented: about 2.5% of the library has one in this group of screens.
# EP2 antag: EP2 receptor (human) inhibition; P43116; C6 glioma cells expressing human EP2, cAMP TR-FRET; cells stimulated with saturating PGE2; inhibition, % at 25 µM; hit rate 0.52% among 260,000;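 active means percent inhibition above 40 after rounding to a whole number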;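 further: rat C6 glioma host cells with rolipram phosphodiesterase inhibitor present; the protocol text gives 20 µM as final concentration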
# HKDC1 inh: HKDC1 (human) hexokinase inhibition; recombinant HKDC1, G6PDH/diaphorase resazurin coupled fluorescence; inhibition, % at 20 µM; AID 493160; hit rate 0.16% among 340,000;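 active means inhibition above about 35% when tested at 20 µM, limit read from the data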;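 further: plate controls were DMSO wells with enzyme for no effect and DMSO wells lacking enzyme for full effect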
# Target sequence (Q2TB90 whole entry, looked up): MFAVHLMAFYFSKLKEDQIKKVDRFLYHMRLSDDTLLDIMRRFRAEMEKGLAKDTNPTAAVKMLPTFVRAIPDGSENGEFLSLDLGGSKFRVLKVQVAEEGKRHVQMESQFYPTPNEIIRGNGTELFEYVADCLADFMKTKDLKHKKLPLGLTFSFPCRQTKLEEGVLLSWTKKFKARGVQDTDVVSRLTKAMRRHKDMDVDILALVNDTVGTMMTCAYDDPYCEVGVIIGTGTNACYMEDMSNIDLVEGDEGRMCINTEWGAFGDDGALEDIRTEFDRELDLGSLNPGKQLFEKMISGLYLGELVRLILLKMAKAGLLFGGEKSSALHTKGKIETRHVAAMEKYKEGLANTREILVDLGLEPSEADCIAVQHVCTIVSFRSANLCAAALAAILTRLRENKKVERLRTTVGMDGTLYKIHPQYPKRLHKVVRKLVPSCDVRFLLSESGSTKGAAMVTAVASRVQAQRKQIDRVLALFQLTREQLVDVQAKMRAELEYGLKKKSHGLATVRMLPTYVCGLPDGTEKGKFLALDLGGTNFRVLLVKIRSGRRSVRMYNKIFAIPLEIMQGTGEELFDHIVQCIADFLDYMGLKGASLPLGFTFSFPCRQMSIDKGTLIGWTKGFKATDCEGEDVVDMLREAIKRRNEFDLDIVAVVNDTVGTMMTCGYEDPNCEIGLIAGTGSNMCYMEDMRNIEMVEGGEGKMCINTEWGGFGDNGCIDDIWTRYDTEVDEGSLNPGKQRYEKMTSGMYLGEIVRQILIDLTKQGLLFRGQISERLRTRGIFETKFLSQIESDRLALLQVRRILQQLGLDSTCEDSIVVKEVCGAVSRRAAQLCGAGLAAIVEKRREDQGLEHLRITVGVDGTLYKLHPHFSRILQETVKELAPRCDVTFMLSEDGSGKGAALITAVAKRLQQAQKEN
#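 Material – in-house recombinant HK5 (HKDC1) enzyme · Quantity – HKDC1 at 5 µg/mL · Buffer or medium – pH 8.0 Tris buffer with 10 mM MgCl2 · Reagent – glucose with 1 mM ATP · Dosing – single 20 µM dose · Times – reaction time 90 min, room temperature, protected from light · Technique – resorufin fluorescence at 613 nm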
# EP2 modulator: modulators of human EP2 prostaglandin E2 receptor; P43116; EP2-expressing cells, cAMP HTRF FRET, PGE2 co-stimulation; induction, % at 25 µM; hit rate 0.83% among 260,000; AID 940;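 active means compounds whose cAMP rise, as percent of the full-agonist control response, exceeds 60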;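 further: rat C6 glioma line stably carrying human EP2 under a CMV promoter; the protocol text gives 20 µM as final concentration; 100% = response of wells given 1 µM PGE2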
# PfG6PD inh: PfG6PD (Plasmodium falciparum) enzyme inhibition. PfGluPho enzyme, NADPH resazurin-diaphorase fluorescence. hit rate 0.78% among 350,000. inhibition, % at 20 µM;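 active means inhibition reaching at least a set limit at 20 µM in the primary screen, cut at about 59% in these data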;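 further: 0% = DMSO wells with substrate and 100% = DMSO wells lacking glucose-6-phosphate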
# TbHK1 inh: blocks Trypanosoma brucei hexokinase 1 activity | recombinant TbHK1, G6PDH-coupled NADH A340 | inhibition, % at 10 µM | hit rate 0.11% among 220,000;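 active means inhibition of 50% or more in the single-dose primary screen; inactive means inhibition below 50%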
# PHOSPHO1 inh: blocks human PHOSPHO1 phosphatase activity; recombinant PHOSPHO1, absorbance phosphatase assay; inhibition, % at 13.3 µM; hit rate 1.1% among 290,000; in the data active means inhibition above about 60%
# EP2 confirm: EP2 receptor cAMP induction, counter-screens negative; shares compounds with EP2 modulator; C6 glioma EP2 cells, cAMP HTRF induction; plus low (about EC15) PGE2 agonist; calls only at 20 µM (by protocol); hit rate 47% among 1,300;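 active means cAMP induction above 50% in the main assay while under 30% in all four parallel counter assays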;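 further: rat C6 glioma cells stably expressing human EP2 receptor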
# * hit, by the source's call; i = inactive; nt = no result given; + = active, no number; ! = repeats disagree.
SMILES,EP2 antag,HKDC1 inh,EP2 modulator,PfG6PD inh,TbHK1 inh,PHOSPHO1 inh,EP2 confirm
CCNC(=S)N(CCN1CCOCC1)Cc1cc2ccc(C)cc2[nH]c1=O,10.3,nt,1.1,nt,nt,nt,nt
N#Cc1cc2c([nH]c1=S)CCCC2,2.0,-2.1,-0.2,51.6,-4.1,-0.2,nt
FC(F)(F)c1cc(-c2ccccc2)nc(N2CCOCC2)n1,9.6,-3.4,65.1*,5.4,0.3,74.5*,i
CC1CCN(c2ccccc2NC(=O)c2ccc(F)cc2)CC1,2.1,2.8,75.3*,-5.5,-8.0,6.3,i
O=C(N/N=C/c1ccncc1)c1sc2ccccc2c1Cl,nt,11.6,nt,0.5,nt,22.3,nt
CC(C)CCn1c(=O)c2ccccc2c2ccccc2c1=O,7.6,0.4,82.8*,7.3,0.0,12.8,+
O=C(Nc1ccccc1N1CCCC1)c1cc2ccccc2o1,nt,5.7,91.4*,-0.3,-4.7,10.4,+
Cc1cc(C(=O)NCCNC(=O)c2ccccn2)c2cccc(Cl)c2n1,6.3,nt,-57.3,nt,nt,nt,nt
CCCCc1nc(N2CCOCC2)c(C#N)c2c1CCCC2,10.8,1.5,79.2*,-24.7,2.1,-6.1,i
S=c1[nH]c2ccccc2n1CCOc1ccccc1,nt,-1.5,nt,37.1,nt,-45.7,nt
COc1ccc(-c2c(C)nn3c(NCCCn4ccnc4)cc(C)nc23)cc1,nt,nt,-38.3,nt,nt,nt,nt
Cc1cc(C)nc(SCC(=O)Nc2sc3c(c2C#N)CCC(C)C3)n1 (stereo not given),29.6,1.3,nt,3.0,-2.4,nt,nt
C(=N\N(Cc1ccccc1)c1ccccc1)/c1cccnc1,10.9,-6.5,70.5*,6.1,-9.0,-15.8,+
COc1ccccc1NC(=O)CSc1nc2cc3c(cc2cc1C)OCO3,7.5,nt,22.1,nt,nt,nt,nt
CC1CCCC(C)N1C(=O)c1ccccc1Nc1ccc(SC(F)F)cc1 (stereo not given),2.8,2.7,76.5*,6.0,4.0,36.9,i
O=C(O)c1cc2cc(F)ccc2[nH]1,11.5,-3.4,113.4*!,-7.4,0.2,6.0,i
COc1cccc(C(=O)Nc2nc3cc(Cl)c(OC)cc3s2)c1,15.5,nt,-17.8,nt,nt,nt,nt
Cn1nc(C(F)(F)F)c2cc(NC(=O)OCc3ccc(C(C)(C)C)cc3)sc21,nt,0.9,-6.3,28.1,-2.1,1.7,nt
Cc1ccc(NC(=S)NNC(=O)Cn2nc(C(F)F)cc2C(F)F)cc1,0.4,9.0,23.5,1.8,2.5,-2.7,nt
CCOC(=O)CSc1nc2cc(OC)ccc2cc1C#N,10.1,2.1,39.9,-14.8,-11.4,-16.2,nt
Oc1ccc(/C=N/N2CCN(C3c4ccccc4-c4ccccc43)CC2)c(O)c1,6.2,-0.2,66.2*,-15.2,7.8,17.0,i
Cc1sc2nc(C(C)C)n3c(=O)n(CC(=O)N4CCC(C(N)=O)CC4)nc3c2c1C,nt,nt,-3.0,nt,nt,nt,nt
C/C=C/Cn1c(SCc2ccc(C)cc2)nc2c1c(=O)[nH]c(=O)n2C,16.4,-7.7,86.0*!,28.8,26.9,29.6,+
O=C(O)c1oc(C(=O)O)c(C(=O)O)c1C(=O)O,10.6,nt,56.9,nt,nt,nt,i
Cc1cc(Br)c2nc3c(c(C(=O)O)c2c1)CCCCC3,19.3,-6.0,76.9*,6.6,-4.7,-13.9,i
SMILES,EP2 antag,HKDC1 inh,EP2 modulator,PfG6PD inh,TbHK1 inh,PHOSPHO1 inh,EP2 confirm
c1ccc(-c2nnc(-c3ccccn3)nn2)nc1,nt,11.8,nt,24.2,nt,nt,nt
CCC(c1nnnn1C1CCCCC1)N(CCc1cccc(C)c1)Cc1cc2cccc(C)c2[nH]c1=O (stereo not given),1.1,nt,2.8,nt,nt,nt,nt
COc1cc(C(=O)Nc2nc(-c3ccc(F)cc3)c(C)s2)cc(OC)c1OC,16.7,nt,11.4,nt,nt,nt,nt
CCOc1cccc(/C(O)=C2/C(=O)C(=O)N(Cc3cccnc3)C2c2cccs2)c1 (stereo not given),14.6,nt,-7.7,nt,nt,nt,nt
CCCC1=C(C(=O)OCC)C(c2cccs2)C(C#N)=C(N)O1 (stereo not given),10.8,4.0,62.8*,9.0,-2.0,11.6,i
O=[N+]([O-])c1ccc(C(O)CN2CCN(c3ccccc3)CC2)cc1 (stereo not given),nt,-3.0,nt,-11.7,nt,32.7,nt
CC(C)CC(NC(=O)Cc1ccccc1F)c1nc2cccnc2n1C(C)C (stereo not given),nt,nt,-2.4,nt,nt,nt,nt
CCc1nnc(NC(=O)c2c(Cl)cccc2Cl)s1,21.7,nt,-31.2,nt,nt,nt,nt
CCC(c1nnnn1CCOC)N(Cc1ccccc1)Cc1cc2cc(C)c(C)cc2[nH]c1=O (stereo not given),7.2,nt,-5.9,nt,nt,nt,nt
Cc1ccc(/C=C/C(=O)Nc2ccc(S(N)(=O)=O)cc2)o1,9.3,-3.1,10.6,43.5,-46.4,24.8,nt
CCCCc1nnc(SCCSc2nnc(CCCC)n2N)n1N,9.6,-3.6,81.1*,25.9,3.0,0.9,i
O=C(Nc1ccccc1N1CCCCC1)c1ccccc1F,6.7,-1.9,61.2*,-2.2,0.1,6.7,+
CCc1ccccc1NC(=O)/C(=C/c1ccco1)c1ccccc1,4.9,1.0,67.8*,30.5,-8.3,24.6,+
C/C(Cl)=C/Cn1c(SC(C)C)nc2c1c(=O)[nH]c(=O)n2C,6.2,3.9,65.2*,24.2,4.7,-22.6,i
CCOC(=O)CSc1nc2c(sc(=S)n2-c2ccc(CC)cc2)c(=O)[nH]1,nt,4.1,nt,-45.8,nt,50.4,nt
CC(C)CCn1c(Oc2ccc(Cl)cc2)nc2c1c(=O)n(C)c(=O)n2C,-0.8,1.9,72.9*,9.4,-8.8,11.5,+
O=S(=O)(NC1(c2ccc(F)cc2)CC1)c1ccc2c(c1)OCCO2,2.2,nt,-6.5,nt,nt,nt,nt
CCC1COC(c2cccn2Cc2ccc(Cl)cc2)=N1 (stereo not given),3.2,-3.1,65.5*,15.9,-2.2,-29.8,i
Cc1ccc(S(=O)(=O)N2CCC3(CC2)Nc2ccccc2-n2cccc23)cc1Cl,nt,nt,-44.2,nt,nt,nt,nt
Nn1c(SC/C=C/c2ccccc2)nnc1-c1cccnc1,3.2,1.6,-2.4,3.3,-1.8,-51.0,nt
CCN(CC)CCN1C(=O)c2cccc3cc(N)cc(c23)C1=O,38.4,12.9,7.0,11.5,-37.3,28.5,i
N#Cc1c(NC(=O)COc2ccccc2Cl)sc2c1CCCC2,19.1,nt,-24.6,nt,nt,nt,nt
c1ccc(Nc2nc(N3CCNCC3)nc(N3CCOCC3)n2)cc1,3.6,-2.0,67.3*,0.3,6.5,-3.2,i
COc1ccc2c(COC(=O)c3n[nH]c4ccccc34)cc(=O)oc2c1,10.2,7.9,74.5*,-16.5,-33.4,3.4,i
